Laboratory results as given in ChEMBL document CHEMBL3785023, “Development and Pharmacological Characterization of Selective Blockers of 2-Arachidonoyl Glycerol Degradation with Efficacy in Rodent Models of Multiple Sclerosis and Pain” (J Med Chem, 2016).
The source made the active and inactive calls. The rule behind the calls is not given here.

Experiments:
[1] = molecular target: T1, Lysophosphatidylserine lipase ABHD12 (Rattus norvegicus) (UniProt Q6AYT7); assay: Inhibition of ABHD12 in rat brain membranes up to 500 nM preincubated for 20 mins followed by fluorophosphonate-rhodamine addition measured after 30 mins by competitive affinity based proteomic profiling assay; format: cell membranes; details: Membrane
T1 sequence (whole entry): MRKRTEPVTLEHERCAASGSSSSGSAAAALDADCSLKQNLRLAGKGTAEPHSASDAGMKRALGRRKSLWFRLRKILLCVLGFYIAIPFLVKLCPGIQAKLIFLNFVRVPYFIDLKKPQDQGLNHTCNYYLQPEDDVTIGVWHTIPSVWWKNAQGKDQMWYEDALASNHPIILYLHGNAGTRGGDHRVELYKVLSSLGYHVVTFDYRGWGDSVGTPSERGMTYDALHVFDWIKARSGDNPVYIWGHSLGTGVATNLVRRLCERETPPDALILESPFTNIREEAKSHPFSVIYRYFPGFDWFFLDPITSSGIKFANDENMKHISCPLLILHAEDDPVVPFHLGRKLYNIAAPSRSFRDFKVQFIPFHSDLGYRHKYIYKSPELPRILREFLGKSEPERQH
Procedure, shortened: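 Rat brain membranes (1 mg/mL) preincubated with 1–1000 nM inhibitor or DMSO for 20 min at 37 °C. FP-rhodamine then added and incubated a further 30 min at 37 °C. Samples run on SDS-PAGE and serine hydrolase bands quantified by in-gel fluorescence.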

Mus musculus = assay: Antinociceptive activity in CD-1 mouse assessed as inhibition of formalin-induced pain response at 0.1 to 0.3 mg/kg, ip dosed 10 mins before formalin injection measured during early phase; format: functional, organism-based
Procedure, shortened: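 Male CD-1 mice, n = 6 per group, injected with formalin (1.25% in saline, 30 μL) into the dorsal hind paw. Inhibitor (0.1 or 0.3 mg/kg i.p. in 0.5% DMSO/saline) given 10 min before formalin. Where used, AM251 or AM630 (1 mg/kg i.p.) given 10 min before the inhibitor. Time spent lifting, licking, shaking or flinching the injected paw recorded every 5 min over 60 min.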

## O=C1[C@H](c2ccc(F)cc2)[C@@H](c2ccc3c(c2)OCO3)N1C1CCN(C(=O)n2cncn2)CC1 (racemic)
[1]
  inhibition: inactive
Mus musculus
  inhibition: Active
